Legend:
[1] = Observed apparent volume of distribution during terminal phase in Slc3a1-knockout mouse by measuring (2R)-2-amino-3-[[(2R)-2-amino-3-(1,8-diazaspiro[4.5]decan-8-yl)-3-oxo-propyl]disulfanyl]propanoic acid metabolite at 150 micromol/kg, po or 30 micromol/kg, iv measured upto 24 hrs by LC-MS/MS analysis; format: ADME, organism-based; details: in vivo, dose 150 µmol/kg
In short: (§1)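 Male Slc3a1-knockout mice (4 per route) dosed once by oral gavage in normal saline (150 μmol/kg) or by tail vein injection (30 μmol/kg). Saphenous-vein blood drawn into heparinized capillaries before dosing and at 5, 15, 30 min and 1, 4, 8, 24 h. Plasma stored at −80 °C. Parent and mixed-disulfide metabolite M1 quantitated by LC-MS/MS against synthetic M1. Oral bioavailability derived from oral versus iv exposure.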

[2] = AUC (0 to t) in Slc3a1-knockout mouse by measuring total parent compound and (2R)-2-amino-3-[[(2R)-2-amino-3-(1,8-diazaspiro[4.5]decan-8-yl)-3-oxo-propyl]disulfanyl]propanoic acid metabolite at 150 micromol/kg, po or 30 micromol/kg, iv measured upto 24 hrs by LC-MS/MS analysis; format: ADME, organism-based; details: in vivo, dose 150 µmol/kg; in short: as §1
[3] = Toxicity in SLC3A1-knockout male mouse assessed as animal death at 150 micromol/kg, po administered daily for 8 weeks; format: organism-based; details: in vivo, 1344 h, dose 150 µmol/kg
In short: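 Slc3a1-knockout male mice, 6 weeks old, bred by Slc3a1 × Slc3a1 mating; one pup per mating treated, one or more littermates as controls. Compound dissolved in water (18.9 mg/mL) and given by daily gavage of 100 μL (150 μmol/kg) for 8 weeks; controls received 100 μL water. Mice were sacrificed at study end, and kidneys and bladders were weighed.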

[4] = AUC (0 to t) in Slc3a1-knockout mouse by measuring (2R)-2-amino-3-[[(2R)-2-amino-3-(1,8-diazaspiro[4.5]decan-8-yl)-3-oxo-propyl]disulfanyl]propanoic acid metabolite at 150 micromol/kg, po or 30 micromol/kg, iv measured upto 24 hrs by LC-MS/MS analysis; format: ADME, organism-based; details: in vivo, dose 150 µmol/kg; in short: as §1
[5] = Oral bioavailability in Slc3a1-knockout mouse by measuring (2R)-2-amino-3-[[(2R)-2-amino-3-(1,8-diazaspiro[4.5]decan-8-yl)-3-oxo-propyl]disulfanyl]propanoic acid metabolite at 150 micromol/kg or 30 micromol/kg measured upto 24 hrs by LC-MS/MS analysis; format: ADME, organism-based; details: in vivo, at 150 µmol/kg; in short: as §1
[6] = AUC (0 to t) in Slc3a1-knockout mouse at 150 micromol/kg, po or 30 micromol/kg, iv measured upto 24 hrs by LC-MS/MS analysis; format: ADME, organism-based; details: in vivo, dose 150 µmol/kg; in short: as §1
[7] = Drug level in SLC3A1-knockout mouse urine assessed as (2R)-2-amino-3-[[(2R)-2-amino-3-(1,8-diazaspiro[4.5]decan-8-yl)-3-oxo-propyl]disulfanyl]propanoic acid metabolite concentration in urine at 30 micromol/kg, iv measured after 24 hrs; format: ADME, organism-based; details: in vivo, dose 30 µmol/kg, read-out: Ct
In short: (§2)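 Urine was collected 24 and 48 h after dosing. Parent and mixed-disulfide metabolite were measured, with the metabolite quantitated against chemically synthesized standard.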

[8] = Oral bioavailability in Slc3a1-knockout mouse at 150 micromol/kg or 30 micromol/kg measured upto 24 hrs by LC-MS/MS analysis; format: ADME, organism-based; details: in vivo, at 150 µmol/kg; in short: as §1
[9] = Drug metabolism in Slc3a1-knockout mouse assessed as (2R)-2-amino-3-[[(2R)-2-amino-3-(1,8-diazaspiro[4.5]decan-8-yl)-3-oxo-propyl]disulfanyl]propanoic acid metabolite formation; format: ADME
[10] = Half life in Slc3a1-knockout mouse at 150 micromol/kg, po or 30 micromol/kg, iv measured upto 24 hrs by LC-MS/MS analysis; format: ADME, organism-based; details: in vivo, dose 150 µmol/kg; in short: as §1
[11] = Half life in Slc3a1-knockout mouse by measuring (2R)-2-amino-3-[[(2R)-2-amino-3-(1,8-diazaspiro[4.5]decan-8-yl)-3-oxo-propyl]disulfanyl]propanoic acid metabolite at 150 micromol/kg, po or 30 micromol/kg, iv measured upto 24 hrs by LC-MS/MS analysis; format: ADME, organism-based; details: in vivo, dose 150 µmol/kg; in short: as §1
[12] = Toxicity in SLC3A1-knockout male mouse assessed as increase in body weight at 150 micromol/kg, po administered daily for 8 weeks; format: organism-based; details: in vivo, 1344 h, at 150 µmol/kg
Cystine [13] = test: In-vivo inhibition of L-cystine crystallization in SLC3A1-knockout male mouse assessed as reduction in stone formation in bladder at 150 micromol/kg, po administered daily for 8 weeks; format: functional, organism-based; design: scale not given: the % may be the effect or the level left; details: dose 150.0 µmol/kg
Cystine [14] = test: Inhibition of L-cystine crystallization in aqueous solution assessed as ratio of step velocity in presence of compound to step velocity measured initially in absence of compound at 45 uM by atomic force microscopic analysis
In short: (§3)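 AFM on the {0001} face of L-cystine crystals. Crystals were regrown for 20 min under flowing supersaturated 2 mM L-cystine (20 mL/h). {1010} step velocity was measured without inhibitor (V0), then with inhibitor at 15, 30 or 45 μM (V). Images were taken about 25 min after inhibitor injection. Result reported as a V/V0 range.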

Cystine [15] = test: Inhibition of L-cystine crystallization in millipore water at room temperature incubated for 72 hrs
In short: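 Supersaturated L-cystine (2.9 mM) in Millipore water was incubated with varying inhibitor concentrations for 72 h at room temperature and then centrifuged. L-cystine remaining in the supernatant was measured. EC50 was taken from dose–response curves as the concentration giving 50% inhibition of crystallization.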

[16] = Observed apparent volume of distribution during terminal phase in Slc3a1-knockout mouse at 150 micromol/kg, po or 30 micromol/kg, iv measured upto 24 hrs by LC-MS/MS analysis; format: ADME, organism-based; details: in vivo, dose 150 µmol/kg; in short: as §1
[17] = Cmax in Slc3a1-knockout mouse by measuring (2R)-2-amino-3-[[(2R)-2-amino-3-(1,8-diazaspiro[4.5]decan-8-yl)-3-oxo-propyl]disulfanyl]propanoic acid metabolite at 150 micromol/kg, po or 30 micromol/kg, iv measured upto 24 hrs by LC-MS/MS analysis; format: ADME, organism-based; details: in vivo, dose 150 µmol/kg; in short: as §1
[18] = Toxicity in SLC3A1-knockout male mouse assessed as body weight at 150 micromol/kg, po administered daily for 8 weeks (reference value: 20.3 +/- 2.1 g); format: organism-based; details: in vivo, 1344 h, dose 150 µmol/kg
[19] = Oral bioavailability in Slc3a1-knockout mouse by measuring total parent compound and (2R)-2-amino-3-[[(2R)-2-amino-3-(1,8-diazaspiro[4.5]decan-8-yl)-3-oxo-propyl]disulfanyl]propanoic acid metabolite at 150 micromol/kg or 30 micromol/kg measured upto 24 hrs by LC-MS/MS analysis; format: ADME, organism-based; details: in vivo, at 150 µmol/kg; in short: as §1
[20] = Drug level in SLC3A1-knockout mouse urine assessed as (2R)-2-amino-3-[[(2R)-2-amino-3-(1,8-diazaspiro[4.5]decan-8-yl)-3-oxo-propyl]disulfanyl]propanoic acid metabolite concentration in urine at 150 micromol/kg, po measured after 24 hrs; format: ADME, organism-based; details: in vivo, dose 150 µmol/kg, read-out: Ct; in short: as §2
Cystine [21] = test: Inhibition of L-cystine crystallization in aqueous solution assessed as ratio of step velocity in presence of compound to step velocity measured initially in absence of compound at 15 uM by atomic force microscopic analysis; in short: as §3
[22] = Toxicity in SLC3A1-knockout male mouse assessed as animal death at 150 micromol/kg, po administered daily for 4 weeks; format: organism-based; details: in vivo, 672 h, dose 150 µmol/kg
[23] = Cmax in Slc3a1-knockout mouse at 150 micromol/kg, po or 30 micromol/kg, iv measured upto 24 hrs by LC-MS/MS analysis; format: ADME, organism-based; details: in vivo, dose 150 µmol/kg; in short: as §1
[24] = Observed apparent oral clearance in Slc3a1-knockout mouse at 150 micromol/kg or 30 micromol/kg measured upto 24 hrs by LC-MS/MS analysis; format: ADME; details: in vivo, dose 150 µmol/kg; in short: as §1
[25] = Observed apparent oral clearance in Slc3a1-knockout mouse by measuring (2R)-2-amino-3-[[(2R)-2-amino-3-(1,8-diazaspiro[4.5]decan-8-yl)-3-oxo-propyl]disulfanyl]propanoic acid metabolite at 150 micromol/kg or 30 micromol/kg measured upto 24 hrs by LC-MS/MS analysis; format: ADME; details: in vivo, dose 150 µmol/kg; in short: as §1
Cystine [26] = test: Inhibition of L-cystine crystallization in aqueous solution assessed as ratio of step velocity in presence of compound to step velocity measured initially in absence of compound at 30 uM by atomic force microscopic analysis; in short: as §3

N[C@@H](CSSC[C@H](N)C(=O)N1CCC2(CCCN2)CC1)C(=O)N1CCC2(CCCN2)CC1
Vz/F obs [1]: 0.0108 micromol/kg/nmol/L
AUCt [2]: 59.505 µM·h
Activity [3]: Non-toxic
AUCt [4]: 40.963 µM·h
F [5]: 27%
AUCt [6]: 18.542 µM·h
concentration [7]: 1 µM
F [8]: 16%
Drug metabolism [9]: metabolite_detected
t1/2 [10]: 0.6 h
t1/2 [11]: 2.4 h
Activity [12]: 14.6%
Activity (Cystine [13]): 8%
Ratio (Cystine [14]): 0.01
EC50 (Cystine [15]): 29.5 nM
Vz/F_obs [16]: 0.007 micromol/kg/nmol/L
Cmax [17]: 16.9 µM
Activity [18]: 20.3 g
F [19]: 22%
concentration [20]: 2.1 µM
Ratio (Cystine [21]): 0.01
Activity [22]: Non-toxic
Cmax [23]: 11.4 µM
CL/F_obs [24]: 0.008 micromol/kg/nmol/L/hr
CL/F_obs [25]: 0.003 micromol/kg/nmol/L/hr
Ratio (Cystine [26]): 0.04

COC(=O)[C@@H](N)CSSC[C@H](N)C(=O)OC
Ratio (Cystine [14]): 0.21
EC50 (Cystine [15]): 3530 nM
Ratio (Cystine [21]): 0.4
Ratio (Cystine [26]): 0.27

CN1CCN(C(=O)[C@@H](N)CSSC[C@H](N)C(=O)N2CCN(C)CC2)CC1
F [5]: 25%
F [8]: 2.3%
Drug metabolism [9]: metabolite_detected
Ratio (Cystine [14]): 0.3
EC50 (Cystine [15]): 59.8 nM
F [19]: 18%
Ratio (Cystine [21]): 0.52
Ratio (Cystine [26]): 0.32

Source: ChEMBL document CHEMBL6074622, “8-l-Cystinyl Bis(1,8-diazaspiro[4.5]decane) as an Orally Bioavailable l-Cystine Crystallization Inhibitor for Cystinuria” (ACS Med Chem Lett, 2024)
